Sampled rows, rich in hits. Any-hit rate of the full collection: about 4.8%.
Mot1-301 SUMO: yeast Mot1-301 growth rescue at high temperature, primary screen, SUMOylation pathway inhibitor project, S. cerevisiae, ATP luminescence, 38.5C; S. cerevisiae Mot1-301 growth rescue; percent above DMSO median, 100 means doubled; growth rescue, % at 18.8 µM; 320,000 tested, 1% active; AID 2716, 2010;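 active = every valid replicate shows activation above 250% relative to neutral control wells; inactive = the rest, any valid replicate at or below 250%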;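 note: OY570 slx delta 5 strain wells were the positive control but not used for scaling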
T cruzi repl: inhibitors of intracellular T. cruzi growth, primary screen, luminescence, NIH3T3 host cells | 300,000 tested, 1.4% active | inhibition, % (no concentration beside the values) | T. cruzi beta-gal in NIH3T3, 90 h;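 active = mean inhibition across valid replicates above about 55%, limit read from the data; inconclusive = mean below that limit but half or more replicates reach it; inactive = mean below it, under half of replicates reach it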;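 note: signal also drops with host cell toxicity which is not excluded here; 0% = plate median of DMSO wells and 100% = zero luminescence signal; higher percent means less beta-gal luminescence so fewer parasites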
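Assay system: NIH/3T3 fibroblasts plus reporter T. cruzi. Amount: NIH/3T3 cells, 5,000 per well. Buffer or medium: DMEM, 2% fetal bovine serum. Doses: compound pinned at 50 nL/well, DMSO. Schedule: ≥90 h infection period, 3 h prior cell attachment. Signal: luminescent β-galactosidase signal after 60 min lysis. Read-out: parasite load inhibition, %.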
Beta cell apopt: inhibitors of cytokine-induced beta cell apoptosis, primary screen, luminescence; INS-1E cytokine-induced death, ATP luminescence, 48 h; percent of positive-control rescue, neutral wells zero; protection from apoptosis, % (test concentration not listed); 300,000 tested, 0.8% active; AID 435005, 2010;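 active = Every replicate reaches about 75%, or at least half do and their mean reaches it too, limit read from the data; inconclusive = At least half of replicates reach the limit but their mean does not; inactive = Under half of replicates reach the limit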;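 note: 0% = cytokine-treated negative control wells and 100% = positive control rescue; higher means more ATP so stronger rescue from cytokine killing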
Efflux pump inh: inhibitors of Candida efflux pumps in yeast, primary screen, S. cerevisiae, Nile Red, multiplex. inhibition, % at 10 µM. S. cerevisiae Candida pump triplex. 330,000 tested, 0.44% active;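 active = plate passing quality check with inhibition over a set limit, or well fluorescence over plate mean plus 4 SD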;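 note: Nile Red retained in pooled yeast measured as flow cytometry median fluorescence; 0% = buffer negative control and 100% = Enniatin B positive control; higher means more Nile Red kept so more efflux inhibition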
WT yeast gro inh: growth inhibition of WT strain, primary screen, mitochondrial fusion inhibitor project, WT and mutant strains, chemical genetic; mitochondrial fusion phenotypic screen; 190,000 tested, 2.1% active; inhibition, % at 10 µM; AID 1362, 2008; in the data active = inhibition above about 58%; tested in S. cerevisiae
CSC inhib: cancer stem cell viability inhibitors, primary screen, luminescence. 300,000 tested, 1.1% active. cancer stem cell-like cells viability. inhibition, % at 7.5 µM. AID 2717, 2010; in the data active = inhibition above about 75%; inconclusive = no clear call, values can overlap the other calls; tested in HMLE shEcad cells
Starred values were filed as active, the others as inactive; ? = inconclusive; / = no result shown.

SMILES | Mot1-301 SUMO | T cruzi repl | Beta cell apopt | Efflux pump inh | WT yeast gro inh | CSC inhib
NNC(=O)c1cc2c(s1)-c1cc(Cl)ccc1SC2 | 16 | 5 | 3 | 0 | / | 24
COC(=O)c1ccc(Cn2nnc3c(=O)[nH]c(C4CCN(S(=O)(=O)c5ccc(F)cc5)CC4)nc32)cc1 | 6 | 35 | -7 | 0 | / | -10
CS(=O)(=O)c1ccccc1C(=O)Nc1ccc(-c2nc3ccccc3[nH]2)cc1 | 16 | -13 | -3 | 0 | / | -3
O=C1Nc2ccccc2/C1=C/C(=O)c1cccs1 | 8 | -7 | -7 | 0 | / | 83*
CCN1CCN(C(=O)c2cc(-c3ccc(Cl)s3)nc3ccccc23)CC1 | / | 41 | / | / | / | /
COc1ccc(Br)cc1CN(C)CC(=O)NCc1ccc(F)cc1 | -7 | 3 | 98* | 0 | / | 12
COc1ccc(C(=O)N2CCN(c3ncccn3)CC2)cc1[N+](=O)[O-] | 203 | -3 | / | 0 | / | -7
N#C/C(C(=O)Nc1ccc(Cl)cc1)=C(/S)Nc1ccccc1 | -25 | 79* | / | 1 | / | 31
CCOC(=O)c1c(C)[n+](-c2ccc(C)cc2)c(CC)c2cc(OC)c(OC)cc12 | 7 | 55* | 33 | 0 | / | 0
CC(C)c1ccc(/C=N/n2c(COc3ccccc3)n[nH]c2=S)cc1 | 21 | -4 | 4 | 1 | / | 43
CCCC(=O)NC(=S)Nc1ccc(S(=O)(=O)Nc2ccc(OCC)cc2)cc1 | -3 | 16 | -1 | 0 | 44 | -15
CCOC(=O)C1CCN(C(=O)COC(=O)CSc2ccc(C(N)=O)cc2[N+](=O)[O-])CC1 | -6 | -3 | -2 | 0 | / | -2
COc1cccc(CC2CC(=O)N(c3ccc4c(C)cc(=O)oc4c3)C2=O)c1 (stereo unspecified) | -6 | -16 | 1 | 0 | 6 | -4
COCCCNC(=O)COc1ccc(S(=O)(=O)Nc2ccccc2)cc1 | -11 | 4 | -2 | 0 | 10 | -7
CC(C)Nc1ccc(Nc2ccnc3cc4ccccc4cc23)cc1 | 183 | 58* | 125* | 0 | / | 108*
COc1ccc(CCNS(=O)(=O)c2ccc(OC)cc2)cc1 | 33 | -13 | 4 | 0 | 74* | 1
O=C(Nc1ccc(Cl)c(Cl)c1)N(Cc1cccnc1)Cc1ccco1 | -10 | 56* | 6 | 0 | 16 | 8
O=C(NCCCN1CCCC1=O)c1ccc([N+](=O)[O-])s1 | -1 | 60* | -1 | 0 | / | -7
O=C(COc1ccc(-c2ccccc2)cc1)N/N=C/c1cc(O)ccc1Br | 190 | -25 | 0 | 0 | 96* | 89*
CCn1c(=O)c(C(=O)Nc2ccsc2C(=O)OC)c(O)c2ccccc21 | 783* | 3 | -8 | 2 | 9 | 25
COc1ccc(CC(=O)NNC(=O)COc2ccc(Cl)cc2C)cc1S(=O)(=O)N1CCOCC1 | 13 | / | 3 | 0 | / | /
O=C(Cn1cc[n+](Cc2ccccc2)c1)c1ccc([N+](=O)[O-])cc1 | 21 | -13 | 25 | 0 | 24 | -13
O=C(N/N=C/c1cc([N+](=O)[O-])ccc1O)c1ccc(COc2ccc3c(c2)CCC3)o1 | 10 | ? | 105* | 0 | / | 101*
Cc1ccc(CN=c2c([N+](=O)[O-])nn(-c3cccc(Cl)c3)n2O)cc1 | -19 | 24 | 1 | 0 | 61* | 13
Cc1cc(C)n(-c2nc(Nc3ccccc3C(F)(F)F)nc(-n3nc(C)cc3C)n2)n1 | 3 | ? | 82* | 0 | 16 | 59
SMILES | Mot1-301 SUMO | T cruzi repl | Beta cell apopt | Efflux pump inh | WT yeast gro inh | CSC inhib
Nc1ccc(Nc2nc(-c3ccncc3)cs2)cc1 | -7 | 4 | -31 | 0 | 33 | 26
CN(c1ccc(OCC(=O)Nc2nc(-c3ccccc3)cs2)cc1)S(=O)(=O)c1ccc(F)cc1 | -5 | 55* | -6 | 0 | -5 | 20
O=C(NCc1cccnc1)c1ccc([N+](=O)[O-])cc1 | -34 | -1 | 103* | 0 | -1 | -21
Cc1ccsc1/C=N/NC(=O)c1nnn(-c2nonc2N)c1CSc1ccccc1 | 2 | 1 | 4 | 0 | / | -11
O=C(CCSc1ccc(Br)cc1)Nc1cccnc1 | 6 | 10 | -5 | 0 | 0 | -2
N#C/C(=C\c1c(F)cccc1Cl)S(=O)(=O)c1ccccn1 | 11 | -19 | -1 | 0 | / | -3
Fc1ccccc1COc1cccc(/C=N/n2cnnc2)c1 | -21 | 16 | 1 | 0 | 10 | 5
CCn1c(CCCOc2ccc(Cl)cc2Cl)nnc1SCC(=O)Nc1cc(F)ccc1C | 12 | 10 | -3 | 0 | 79* | 19
N#Cc1ccccc1Sc1ccccc1C(=O)Nc1ccc(Br)cc1 | -6 | 28 | -3 | 0 | 77* | 8
O=C(COC(=O)COc1ccc(Cl)cc1Cl)NC1CCCCCC1 | 13 | / | 1 | 0 | / | /
Cc1ccc(C(=O)NC(=S)N2CCN(C(=O)OC(C)(C)C)CC2)cc1Br | 22 | 3 | -2 | 0 | 2 | 22
O=C(Nc1cccc(F)c1)c1ccc2c(c1)OCCO2 | 479* | 14 | 5 | 0 | / | -2
COc1ccc(NC(=S)N(CCc2c(C)[nH]c3ccc(C)cc23)Cc2cccs2)cc1 | -17 | 21 | / | 0 | 66* | 19
Cn1cc(Br)c(C(=O)Nc2ncc(Br)s2)n1 | 4 | -10 | 1 | 0 | -19 | 2
CC(NC(=O)C(=O)NCCCn1ccnc1)c1ccccc1 (stereo unspecified) | 320* | -12 | 4 | 0 | -9 | 14
O=C(/C=C/c1ccc(Br)o1)OCc1ccccc1 | 305* | -7 | 1 | 0 | 12 | -9
Cc1cc(C)c(C)c(OCCCCN2CCCCC2)c1 | 49 | 10 | -3 | 0 | / | 30
O=c1cc(CN2CCN(Cc3ccccc3)CC2)c2ccc(O)cc2o1 | -7 | 56* | / | 0 | / | -7
O=C(NC1CCN(Cc2ccccc2)CC1)C1CCN(S(=O)(=O)c2ccccc2)CC1 | -9 | 57* | 1 | 0 | / | -2
Cc1cc(C)c(NC(=O)CS(=O)CC(=O)Nc2ccc(-n3cnnn3)c(C)c2)c(C)c1 (stereo unspecified) | 5 | -13 | -1 | 0 | / | 9
CCCCNS(=O)(=O)c1cccc(S(=O)(=O)N2CCCC2)c1 | 303* | / | 0 | 0 | 3 | -13
Cc1cc(C(=O)NC2CC(C)(C)Cc3c2cnn3-c2ccccc2)n(C)n1 (stereo unspecified) | -9 | -2 | 2 | 0 | / | -8
CCc1ccc(OCC(=O)NC(NC(=S)Nc2ccccc2C)C(Cl)(Cl)Cl)cc1 (stereo unspecified) | 0 | 55* | 8 | 0 | 11 | -11
